Screening results (PubChem BioAssay)
SENP6 block = SENP6 protease inhibitors, primary screen, biochemical, luminescence, uHTS. Sentrin-specific protease 6 (Homo sapiens), Q9GZR1. 330,000 tested, 1.8% active. inhibition, % at 10 µM. Recombinant SENP6 catalytic domain, aminoluciferin luminescence;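 active = inhibition above about 50% at the single tested dose, limit read from the data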;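 also: plate controls were DMSO wells with enzyme for no effect and DMSO wells lacking enzyme for full effect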
SENP8 block-1 = SENP8 protease inhibitors, primary screen, biochemical, luminescence; Sentrin-specific protease 8 (Homo sapiens), Q96LD8; purified SENP8, Z-RLRGG-aminoluciferin cleavage; inhibition, % at 10 µM; 330,000 tested, 1.2% active; AID 2540, 2010; in the data active = inhibition above about 50%
Target sequence (Q96LD8 whole entry, looked up): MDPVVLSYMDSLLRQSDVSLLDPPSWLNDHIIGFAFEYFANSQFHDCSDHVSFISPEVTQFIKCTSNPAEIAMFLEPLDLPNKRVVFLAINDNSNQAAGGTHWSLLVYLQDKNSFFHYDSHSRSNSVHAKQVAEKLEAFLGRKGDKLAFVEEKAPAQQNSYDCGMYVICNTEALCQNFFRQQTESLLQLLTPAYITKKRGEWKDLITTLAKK
SENP7 block = SENP7 protease inhibitors, primary screen, biochemical, luminescence, uHTS. recombinant SENP7, Z-RLRGG-aminoluciferin luminescence, 40 min. inhibition, % at 5 µM. 330,000 tested, 1.5% active;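 active = inhibition above about 50% at the single test dose, limit read from the data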;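 also: plate controls were DMSO with enzyme for no effect and no enzyme buffer wells for full effect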
Target sequence (Q9BQF6 706-1050 limits assumed): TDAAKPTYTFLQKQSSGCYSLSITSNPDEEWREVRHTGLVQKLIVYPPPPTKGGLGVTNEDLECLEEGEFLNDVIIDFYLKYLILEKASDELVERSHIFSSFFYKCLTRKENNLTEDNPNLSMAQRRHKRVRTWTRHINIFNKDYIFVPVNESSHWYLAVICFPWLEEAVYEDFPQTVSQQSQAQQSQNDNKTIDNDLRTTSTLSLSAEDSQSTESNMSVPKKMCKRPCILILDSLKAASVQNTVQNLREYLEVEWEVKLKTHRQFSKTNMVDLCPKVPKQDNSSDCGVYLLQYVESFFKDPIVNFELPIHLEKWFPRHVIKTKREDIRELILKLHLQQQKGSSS
SENP8 block-2 = human SENP8 protease inhibitors, primary screen, biochemical, fluorescence, Nedd8 protein substrate, uHTS | Sentrin-specific protease 8 (Homo sapiens), Q96LD8 | recombinant SENP8 | inhibition, % at 20 µM | 360,000 tested, 0.64% active | AID 602440, 2012; in the data active = inhibition mostly above about 40%, no sharp cut-off; inactive = mostly below about 27%
SENP1 FRET inh = human SENP1 catalytic domain inhibitors, primary screen, biochemical, FRET, uHTS | recombinant SENP1 catalytic domain, CyPet-SUMO1-YPet FRET cleavage | inhibition, % at 10 µM | 360,000 tested, 0.21% active;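 active = inhibition at least 30% at 10 µM, raw YFP signal under a set limit, fluorescence ratio 0.5 to 1.5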;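 also: 0% = enzyme with DMSO and 100% = no enzyme wells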
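Test system: human SENP1 catalytic domain; medium: Tris pH 8 buffer plus EDTA, NaCl, BME, BSA, NP40, catalase; incubation: 50 min reaction at room temperature; technique: FRET, CFP and YFP emission; controls: no-enzyme low control and enzyme-plus-DMSO high control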
Platelet DG rel = inhibitors of platelet dense granule secretion, primary screen, cell-based, MLPCN, human platelets | AID 1663, 2009 | inhibition, %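 (compounds screened at 7.5 µM in platelet-rich plasma)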 | human platelet-rich plasma, SFLLRN dense granule ATP release, luminescence | 300,000 tested, 0.22% active;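 active = mean replicate score, as percent of positive control, at or above 50; inconclusive = mean below 50 but at least one replicate at or above 50; inactive = mean and every replicate below 50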
Starred values were filed as active, the others as inactive. A selection: hits, their analogues and other compounds. The true share with any hit is near 2.6%.

For Cc1nn(CC(C)C)c(Cl)c1C(=O)N(c1ccc(Cl)cc1F)S(C)(=O)=O the results were SENP6 block -10, SENP8 block-1 1, SENP7 block 13, SENP8 block-2 12, SENP1 FRET inh -1 and Platelet DG rel -1.
For COc1ccc(C)cc1-n1nnnc1SCc1nc(N)nc(N(C)C)n1 the results were SENP8 block-2 5 and SENP1 FRET inh 0.
For CCOc1ccc(N/C=C/C(=O)c2ccc(OC)cc2)cc1 the results were SENP6 block 4, SENP8 block-1 -11, SENP7 block 3, SENP8 block-2 -69, SENP1 FRET inh -47 and Platelet DG rel -4.
For CC(C)C(=O)NC(c1cccs1)c1cc([N+](=O)[O-])c2cccnc2c1O (stereo not drawn) the results were SENP6 block 20, SENP8 block-1 5, SENP7 block 18, SENP8 block-2 44*, SENP1 FRET inh 1 and Platelet DG rel -17.
For CC(=O)Nc1ccc(NC(=O)/C=C/c2ccc3c(c2)OCO3)cc1 the results were SENP6 block -17, SENP8 block-1 -1, SENP7 block 7, SENP8 block-2 12, SENP1 FRET inh 1 and Platelet DG rel 7.
Screening CS(=O)(=O)c1ccc2nc(NC(=O)c3ccccc3Cl)sc2c1 returned SENP6 block 2, SENP8 block-1 1, SENP7 block 5, SENP8 block-2 -3, SENP1 FRET inh 1 and Platelet DG rel 22.
For COc1cc2c(cc1OC)CN(C(=O)CN1CCN(S(=O)(=O)c3ccccc3)CC1)CC2 the results were SENP6 block 10, SENP8 block-1 -2, SENP7 block 0, SENP8 block-2 -8, SENP1 FRET inh -1 and Platelet DG rel 4.
For COc1ccc(C(c2sc3nc(C)nn3c2O)N2CCCCC2)cc1 (stereo not drawn) the results were SENP6 block -14, SENP8 block-1 6, SENP7 block 2, SENP8 block-2 6, SENP1 FRET inh 2 and Platelet DG rel 59*.
Screening CC1=NN(c2ccccc2)C(=O)/C1=C/c1ccc[nH]1 returned SENP6 block -22, SENP8 block-1 -10, SENP7 block -7, SENP8 block-2 46*, SENP1 FRET inh 2 and Platelet DG rel 17.
Screening CCOC(=O)CC(S(=O)(=O)c1ccccc1)S(=O)(=O)c1ccccc1 returned SENP8 block-2 20 and SENP1 FRET inh 0.
O=C(COC(=O)c1ccc([N+](=O)[O-])o1)NC1CCCC1 was read as SENP6 block 13, SENP8 block-1 5, SENP7 block 4, SENP8 block-2 40* and SENP1 FRET inh -1.
`CCOC(=O)C1CCN(C2=C(NS(=O)(=O)c3ccc(Cl)cc3)C(=O)c3ccccc3C2=O)CC1` gave SENP6 block 22, SENP8 block-1 15, SENP7 block 11, SENP8 block-2 49*, SENP1 FRET inh 2 and Platelet DG rel 5.
CC(=O)OCC(=O)Nc1ccc([N+](=O)[O-])cc1Cl was read as SENP6 block 7, SENP8 block-1 -2, SENP7 block 6, SENP8 block-2 12, SENP1 FRET inh 1 and Platelet DG rel -3.
Screening COc1ccccc1C(=O)Nc1ccc(C2=NNC(=O)CC2C)cc1 (stereo not drawn) returned SENP6 block -8, SENP8 block-1 -11, SENP7 block 0, SENP8 block-2 -89, SENP1 FRET inh 0 and Platelet DG rel 88*.
`COc1ccc(N2CCN(S(=O)(=O)c3c(C)nc4sccn4c3=O)CC2)cc1` gave SENP6 block 0, SENP8 block-1 1, SENP7 block -2, SENP8 block-2 2, SENP1 FRET inh -1 and Platelet DG rel 95*.
Screening O=C(O)c1cc(-c2ccc3c(c2)OCO3)nc2ccc(Cl)cc12 returned SENP6 block -5, SENP8 block-1 0, SENP7 block -3, SENP8 block-2 -372, SENP1 FRET inh -2 and Platelet DG rel -3.
CCOc1cc(C2CC(=O)N3CN(C4CCCCC4)CSC3=C2C#N)ccc1O (stereo not drawn) was read as SENP6 block 14, SENP8 block-1 -1, SENP7 block 25, SENP8 block-2 66*, SENP1 FRET inh -42 and Platelet DG rel -2.
CCOc1ccc(/C=N/NC(=O)c2ccncc2)cc1OC was read as SENP8 block-2 -6 and SENP1 FRET inh 2.
`CC(C)NC(=O)C1C(c2ccc(C(F)(F)F)cc2)=Nc2ccccc2N1C(=O)c1cccc(C(F)(F)F)c1` (stereo not drawn) gave SENP8 block-2 -25 and SENP1 FRET inh -6.
`O=[N+]([O-])c1ccc(N/N=C/c2ccc(O)c(O)c2O)c(S(=O)(=O)N2CCOCC2)c1` gave SENP6 block 38, SENP8 block-1 15, SENP7 block 16, SENP8 block-2 90*, SENP1 FRET inh 7 and Platelet DG rel 3.
Cc1nc(C)c(C(=O)OCC(=O)Nc2ccc(C)c(C)c2)s1 was read as SENP8 block-2 3 and SENP1 FRET inh 2.
Cc1c(C(=O)NNC(=O)c2ccccc2O)oc2ccccc12 was read as SENP8 block-2 -13 and SENP1 FRET inh 1.
Screening CC(C)N=Cc1c(O)[nH]c2ccccc12 returned SENP6 block -8, SENP8 block-1 -4, SENP7 block 0, SENP8 block-2 16, SENP1 FRET inh 2 and Platelet DG rel -1.
`O=C(COC(=O)c1ccc(O)cc1)c1ccc2c(c1)OCCO2` gave SENP6 block 87*, SENP8 block-1 70*, SENP7 block 57*, SENP8 block-2 -1 and SENP1 FRET inh -1.
Screening COc1cccc(NC(=O)N2CCCC2C(=O)NC2CCCC2)c1 (stereo not drawn) returned SENP6 block 22, SENP8 block-1 1, SENP7 block -4, SENP8 block-2 17, SENP1 FRET inh 1 and Platelet DG rel -7.
`Oc1ccccc1N=Nc1nc(-c2ccccc2)c(-c2ccccc2)[nH]1` gave SENP6 block 0, SENP8 block-1 4, SENP7 block 9, SENP8 block-2 51*, SENP1 FRET inh 48* and Platelet DG rel 5.
For O=S1(=O)CCN(Cc2csc(-c3cccs3)n2)CC1 the results were SENP6 block 25, SENP8 block-1 11, SENP7 block 46, SENP8 block-2 -37, SENP1 FRET inh -1 and Platelet DG rel 52*.
